Reference: ChEMBL document CHEMBL4041519, “Design, synthesis and SAR analysis of potent BACE1 inhibitors: Possible lead drug candidates for Alzheimer's disease” (Eur J Med Chem, 2017)

Key:
Beta-secretase 1 [1] = target: T1, Beta-secretase 1 (Homo sapiens, UniProt P56817); test: Inhibition of recombinant human BACE1 (1 to 460 residues) expressed in baculovirus infected insect cells using rhodamine-EVNLDAEFK peptide as substrate measured after 60 mins by FRET assay
In short: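 Enzyme 1 U/mL in 50 mM sodium acetate pH 4.5 with 750 nM substrate (Swedish-mutant peptide, KM 20 µM); screening at 30, 10, 3, 1 and 0.3 µM, 3.3% DMSO final. Incubated in the dark at 25 °C, stopped with 2.5 M sodium acetate; fluorescence ex 545/em 585 nm. IC50 from nonlinear fit of RFU/h versus log concentration; mean of 3 experiments.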

Beta-secretase 1 [2] = target: T1, Beta-secretase 1; test: Inhibition of BACE1 in human H4 cells expressing human APP K595N/M596L double mutant assessed as decrease in amyloid beta 42 and amyloid beta 40 level after overnight incubation by ELISA method; assay type: cell-based; settings: for inhibition: concentration not given here
In short: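 H4 neuroglioma cells seeded 2x10^5 per well, grown 24 h (5% CO2, humidified), then exposed overnight to increasing compound concentrations; 1% DMSO negative control, R-flurbiprofen positive control. Supernatant Aβ42 and Aβ40 captured with biotinylated 4G8 plus C-terminal-specific rabbit antibodies, streptavidin magnetic beads, electrochemiluminescence readout. EC50 = concentration halving Aβ production; mean of ≥3 experiments ± SD.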

T1 sequence (P56817 whole entry, the tested form may be a part): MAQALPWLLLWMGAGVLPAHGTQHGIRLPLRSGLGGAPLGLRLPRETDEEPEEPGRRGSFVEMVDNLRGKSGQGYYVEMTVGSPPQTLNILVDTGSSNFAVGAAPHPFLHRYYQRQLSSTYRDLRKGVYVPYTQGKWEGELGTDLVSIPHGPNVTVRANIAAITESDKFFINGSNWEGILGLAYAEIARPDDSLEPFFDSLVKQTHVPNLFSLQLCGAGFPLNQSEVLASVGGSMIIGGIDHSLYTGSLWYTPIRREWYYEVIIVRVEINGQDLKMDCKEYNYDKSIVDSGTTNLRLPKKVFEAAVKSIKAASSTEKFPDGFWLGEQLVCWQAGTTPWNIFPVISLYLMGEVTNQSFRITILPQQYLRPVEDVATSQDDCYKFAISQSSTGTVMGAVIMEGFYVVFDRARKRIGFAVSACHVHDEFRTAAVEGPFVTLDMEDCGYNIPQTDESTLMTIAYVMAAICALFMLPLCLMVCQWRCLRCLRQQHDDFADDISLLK

IC50 (Beta-secretase 1 [1]) | EC50 (Beta-secretase 1 [2]) | inhibition (Beta-secretase 1 [2]) | SMILES
85 nM | 350 nM | 90% | Fc1ccc2nc(-c3cccc(-c4cnc(-c5c[nH]c6cc(F)ccc56)[nH]4)c3)[nH]c2c1
98 nM | 1330 nM | 69% | O=C(Nc1ccc(F)cc1)c1cccc(-c2cnc(-c3c[nH]c4ccccc34)[nH]2)c1
310 nM | 880 nM | 42% | O=C(Nc1cccnc1)c1cccc(-c2cnc(-c3c[nH]c4ccccc34)[nH]2)c1
110 nM | 1210 nM | 64% | O=C(Nc1ccccc1)c1cccc(-c2cnc(-c3c[nH]c4ccccc34)[nH]2)c1
75 nM | 810 nM | 86% | Fc1ccc(-c2cnc(-c3cccc(-c4cnc(-c5c[nH]c6cc(F)ccc56)[nH]4)c3)[nH]2)cc1
660 nM | 590 nM | 70% | O=C(Nc1ccncc1)c1cccc(-c2cnc(-c3c[nH]c4ccccc34)[nH]2)c1
180 nM | 670 nM | 77% | Fc1ccc(-c2cnc(-c3cccc(-c4cnc(-c5c[nH]c6cc(OC(F)(F)F)ccc56)[nH]4)c3)[nH]2)cc1
120 nM | 290 nM | 87% | Fc1ccc2nc(-c3cccc(-c4cnc(-c5c[nH]c6cc(OC(F)(F)F)ccc56)[nH]4)c3)[nH]c2c1
220 nM | 480 nM | 75% | O=C(Nc1cccc(-c2cnc(-c3c[nH]c4ccccc34)[nH]2)c1)c1cccnc1
130 nM | 410 nM | 82% | O=C(Nc1cccc(-c2cnc(-c3c[nH]c4cc(F)ccc34)[nH]2)c1)c1cccnc1
